In ChEMBL document CHEMBL4715745, “Synthesis and biological evaluation of novel FK228 analogues as potential isoform selective HDAC inhibitors” (Eur J Med Chem, 2016):
One block for each molecule: values may come before it.

Tests used:
PC-3 = assay: Growth inhibition of human PC-3 cells measured after 48 hrs by sulforhodamine B assay; assay type: functional
How it was run: (§1)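 Panel of 39 human cancer cell lines tested at the Japanese Foundation for Cancer Research. Five concentrations per compound, spanning 10⁻¹¹–10⁻⁷ M, 10⁻¹⁰–10⁻⁶ M or 10⁻⁸–10⁻⁴ M, were used to build dose-response curves. GI₅₀ is the concentration giving 50% growth inhibition relative to control.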

SNB-78 = assay: Growth inhibition of human SNB-78 cells measured after 48 hrs by sulforhodamine B assay; assay type: functional; how it was run: as §1
HCC 2998 = assay: Growth inhibition of human HCC 2998 cells measured after 48 hrs by sulforhodamine B assay; assay type: functional; how it was run: as §1
HCT-116 = assay: Growth inhibition of human HCT-116 cells measured after 48 hrs by sulforhodamine B assay; assay type: functional; how it was run: as §1
MKN-7 = assay: Growth inhibition of human MKN-7 cells measured after 48 hrs by sulforhodamine B assay; assay type: functional; how it was run: as §1
DMS-273 = assay: Growth inhibition of human DMS-273 cells measured after 48 hrs by sulforhodamine B assay; assay type: functional; how it was run: as §1
LOX IMVI = assay: Growth inhibition of human LOX IMVI cells measured after 48 hrs by sulforhodamine B assay; assay type: functional; how it was run: as §1
SNB-75 = assay: Growth inhibition of human SNB-75 cells measured after 48 hrs by sulforhodamine B assay; assay type: functional; how it was run: as §1
SK-OV-3 = assay: Growth inhibition of human SK-OV-3 cells measured after 48 hrs by sulforhodamine B assay; assay type: functional; how it was run: as §1
Histone deacetylase 1 = Histone deacetylase 1 (Homo sapiens, UniProt Q13547); assay: Inhibition of human HDAC1 expressed in 293T cells using Ac-KGLGK(Ac)-MCA as substrate incubated for 30 mins in presence of 0.1 mM DTT by fluorescence plate reader assay; parameters: species or system HEK293T
Histone deacetylase 1, sequence (Q13547 whole entry): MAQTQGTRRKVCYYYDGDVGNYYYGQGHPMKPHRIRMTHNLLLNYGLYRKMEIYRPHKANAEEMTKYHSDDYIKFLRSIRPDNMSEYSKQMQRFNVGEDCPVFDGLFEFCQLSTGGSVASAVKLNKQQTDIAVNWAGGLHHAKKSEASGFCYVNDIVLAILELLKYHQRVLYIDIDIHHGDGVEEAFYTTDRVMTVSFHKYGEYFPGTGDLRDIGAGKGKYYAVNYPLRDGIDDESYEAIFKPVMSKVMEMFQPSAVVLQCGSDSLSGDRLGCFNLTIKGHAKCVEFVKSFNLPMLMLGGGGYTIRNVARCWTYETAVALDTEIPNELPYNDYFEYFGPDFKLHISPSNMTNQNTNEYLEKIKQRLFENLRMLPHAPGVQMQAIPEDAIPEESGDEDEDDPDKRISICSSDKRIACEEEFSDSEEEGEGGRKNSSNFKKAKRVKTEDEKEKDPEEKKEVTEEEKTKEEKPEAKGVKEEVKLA

SF-539 = assay: Growth inhibition of human SF-539 cells measured after 48 hrs by sulforhodamine B assay; assay type: functional; how it was run: as §1
DU-145 = assay: Growth inhibition of human DU-145 cells measured after 48 hrs by sulforhodamine B assay; assay type: functional; how it was run: as §1
OVCAR-3 = assay: Growth inhibition of human OVCAR-3 cells measured after 48 hrs by sulforhodamine B assay; assay type: functional; how it was run: as §1
RXF 631 = assay: Growth inhibition of human RXF 631 cells measured after 48 hrs by sulforhodamine B assay; assay type: functional; how it was run: as §1
KM12 = assay: Growth inhibition of human KM12 cells measured after 48 hrs by sulforhodamine B assay; assay type: functional; how it was run: as §1
[1] = target: T1, Protein deacetylase HDAC6 (Mus musculus, UniProt Q9Z2V5); assay: Inhibition of mouse HDAC6 expressed in 293T cells using Ac-KGLGK(Ac)-MCA as substrate incubated for 30 mins in presence of 0.1 mM DTT by fluorescence plate reader assay; parameters: species or system HEK293T
T1 sequence (Q9Z2V5 whole entry): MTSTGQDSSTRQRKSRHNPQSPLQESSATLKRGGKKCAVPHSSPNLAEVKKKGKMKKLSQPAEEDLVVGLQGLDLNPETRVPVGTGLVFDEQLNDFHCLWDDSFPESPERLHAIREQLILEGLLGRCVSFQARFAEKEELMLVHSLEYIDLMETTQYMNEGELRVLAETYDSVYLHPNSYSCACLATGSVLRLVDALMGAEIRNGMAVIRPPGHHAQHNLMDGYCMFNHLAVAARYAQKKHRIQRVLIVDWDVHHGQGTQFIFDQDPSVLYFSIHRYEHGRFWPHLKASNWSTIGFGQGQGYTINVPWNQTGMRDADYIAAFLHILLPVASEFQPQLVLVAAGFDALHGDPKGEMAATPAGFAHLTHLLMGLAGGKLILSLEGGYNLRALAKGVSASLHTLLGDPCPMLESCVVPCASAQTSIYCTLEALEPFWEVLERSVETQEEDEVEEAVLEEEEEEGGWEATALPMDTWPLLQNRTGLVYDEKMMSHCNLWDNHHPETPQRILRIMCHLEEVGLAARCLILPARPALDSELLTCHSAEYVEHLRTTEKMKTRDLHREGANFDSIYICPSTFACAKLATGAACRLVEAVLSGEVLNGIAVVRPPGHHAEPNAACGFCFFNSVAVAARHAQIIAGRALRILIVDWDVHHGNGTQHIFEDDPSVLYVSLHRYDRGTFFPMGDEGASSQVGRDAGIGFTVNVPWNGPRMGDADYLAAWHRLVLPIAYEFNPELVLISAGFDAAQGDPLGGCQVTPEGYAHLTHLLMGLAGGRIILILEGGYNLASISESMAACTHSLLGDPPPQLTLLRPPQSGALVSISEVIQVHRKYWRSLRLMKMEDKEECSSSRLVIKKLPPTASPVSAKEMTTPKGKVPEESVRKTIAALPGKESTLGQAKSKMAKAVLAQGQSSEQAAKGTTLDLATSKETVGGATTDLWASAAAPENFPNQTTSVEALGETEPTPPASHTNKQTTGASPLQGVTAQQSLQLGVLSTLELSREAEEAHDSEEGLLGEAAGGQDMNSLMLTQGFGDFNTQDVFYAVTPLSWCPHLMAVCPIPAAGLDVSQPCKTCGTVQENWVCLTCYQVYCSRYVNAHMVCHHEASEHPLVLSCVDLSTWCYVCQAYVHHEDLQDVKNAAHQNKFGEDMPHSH
How it was run: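 HDAC enzyme assay run in the presence of 0.1 mM dithiothreitol (DTT); IC₅₀ determined.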

MKN-74 = assay: Growth inhibition of human MKN-74 cells measured after 48 hrs by sulforhodamine B assay; assay type: functional; how it was run: as §1
St-4 = assay: Growth inhibition of human St-4 cells measured after 48 hrs by sulforhodamine B assay; assay type: functional; how it was run: as §1
SF-295 = assay: Growth inhibition of human SF-295 cells measured after 48 hrs by sulforhodamine B assay; assay type: functional; how it was run: as §1
[2] = Growth inhibition of human HBC4 cells measured after 48 hrs by sulforhodamine B assay; assay type: functional; how it was run: as §1
MKN-1 = assay: Growth inhibition of human MKN-1 cells measured after 48 hrs by sulforhodamine B assay; assay type: functional; how it was run: as §1
SF-268 = assay: Growth inhibition of human SF-268 cells measured after 48 hrs by sulforhodamine B assay; assay type: functional; how it was run: as §1
DMS-114 = assay: Growth inhibition of human DMS-114 cells measured after 48 hrs by sulforhodamine B assay; assay type: functional; how it was run: as §1
HT-29 = assay: Growth inhibition of human HT-29 cells measured after 48 hrs by sulforhodamine B assay; assay type: functional; how it was run: as §1
NCI-H522 = assay: Growth inhibition of human NCI-H522 cells measured after 48 hrs by sulforhodamine B assay; assay type: functional; how it was run: as §1
MKN-28 = assay: Growth inhibition of human MKN-28 cells measured after 48 hrs by sulforhodamine B assay; assay type: functional; how it was run: as §1
NCI-H226 = assay: Growth inhibition of human NCI-H226 cells measured after 48 hrs by sulforhodamine B assay; assay type: functional; how it was run: as §1
MKN-45 = assay: Growth inhibition of human MKN-45 cells measured after 48 hrs by sulforhodamine B assay; assay type: functional; how it was run: as §1
A549 = assay: Growth inhibition of human A549 cells measured after 48 hrs by sulforhodamine B assay; assay type: functional; how it was run: as §1
NCI-H460 = assay: Growth inhibition of human NCI-H460 cells measured after 48 hrs by sulforhodamine B assay; assay type: functional; how it was run: as §1
MDA-MB-231 = assay: Growth inhibition of human MDA-MB-231 cells measured after 48 hrs by sulforhodamine B assay; assay type: functional; how it was run: as §1
OVCAR-5 = assay: Growth inhibition of human OVCAR-5 cells measured after 48 hrs by sulforhodamine B assay; assay type: functional; how it was run: as §1
OVCAR-4 = assay: Growth inhibition of human OVCAR-4 cells measured after 48 hrs by sulforhodamine B assay; assay type: functional; how it was run: as §1
[3] = Growth inhibition of human BSY1 cells measured after 48 hrs by sulforhodamine B assay; assay type: functional; conditions: BSY-1; how it was run: as §1
U-251 = assay: Growth inhibition of human U-251 cells measured after 48 hrs by sulforhodamine B assay; assay type: functional; how it was run: as §1
ACHN = assay: Growth inhibition of human ACHN cells measured after 48 hrs by sulforhodamine B assay; assay type: functional; how it was run: as §1
[4] = Growth inhibition of human HBC5 cells measured after 48 hrs by sulforhodamine B assay; assay type: functional; how it was run: as §1
[5] = Selectivity index, ratio of IC50 for mouse HDAC6 expressed in 293T cells to IC50 for human HDAC1 expressed in 293T cells using Ac-KGLGK(Ac)-MCA as substrate incubated for 30 mins in presence of 0.1 mM DTT by fluorescence plate reader assay; conditions: 0.5 h
How it was run: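 Ratio of HDAC6 IC₅₀ to HDAC1 IC₅₀, taken as selectivity for class I HDAC1 over class II HDAC6. Both enzyme assays were run in the presence of 0.1 mM DTT.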

MCF7 = assay: Growth inhibition of human MCF7 cells measured after 48 hrs by sulforhodamine B assay; assay type: functional; how it was run: as §1
NCI-H23 = assay: Growth inhibition of human NCI-H23 cells measured after 48 hrs by sulforhodamine B assay; assay type: functional; how it was run: as §1
HCT-15 = assay: Growth inhibition of human HCT-15 cells measured after 48 hrs by sulforhodamine B assay; assay type: functional; how it was run: as §1
OVCAR-8 = assay: Growth inhibition of human OVCAR-8 cells measured after 48 hrs by sulforhodamine B assay; assay type: functional; how it was run: as §1

GI50 (PC-3): 0.0057 µM
GI50 (HCC 2998): 0.0032 µM
GI50 (HCT-116): 0.0026 µM
GI50 (MKN-7): 0.035 µM
GI50 (SK-OV-3): 0.0024 µM
IC50 (Histone deacetylase 1): 0.00054 µM
GI50 (DU-145): 0.0036 µM
GI50 (OVCAR-3): 0.017 µM
IC50 [1]: 0.0549 µM
GI50 (MKN-74): 0.0059 µM
GI50 (MKN-1): 0.0026 µM
GI50 (HT-29): 0.003 µM
GI50 (NCI-H522): 0.00072 µM
GI50 (MKN-28): 0.078 µM
GI50 (NCI-H226): 0.0048 µM
GI50 (MKN-45): 0.064 µM
GI50 (A549): 0.0034 µM
GI50 (NCI-H460): 0.0062 µM
GI50 (MDA-MB-231): 0.0087 µM
GI50 (OVCAR-5): 0.0068 µM
GI50 (OVCAR-4): 0.027 µM
GI50 (U-251): 0.022 µM
GI50 (ACHN): 0.024 µM
GI50 (MCF7): 0.062 µM
GI50 (NCI-H23): 0.0044 µM
GI50 (HCT-15): 0.1 µM
GI50 (OVCAR-8): 0.0046 µM
SMILES: CC(C)[C@H]1NC(=O)C[C@H]2/C=C/CCSSC[C@@H](NC1=O)C(=O)N[C@H](Cc1ccccc1)C(=O)NCC(=O)O2
GI50 (SNB-78): 0.0086 µM
GI50 (DMS-273): 0.02 µM
GI50 (LOX IMVI): 0.0022 µM
GI50 (SNB-75): 0.0087 µM
GI50 (SF-539): 0.0033 µM
GI50 (RXF 631): 0.0079 µM
GI50 (KM12): 0.0028 µM
GI50 (St-4): 0.034 µM
GI50 (SF-295): 0.021 µM
GI50 [2]: 0.037 µM
GI50 (SF-268): 0.005 µM
GI50 (DMS-114): 0.0041 µM
GI50 [3]: 0.036 µM
GI50 [4]: 0.084 µM
Ratio IC50 [5]: 102

GI50 (PC-3): 1.4 µM
GI50 (HCC 2998): 1.3 µM
GI50 (HCT-116): 0.34 µM
GI50 (MKN-7): 1.8 µM
GI50 (SK-OV-3): 1.5 µM
IC50 (Histone deacetylase 1): 0.0114 µM
GI50 (DU-145): 0.83 µM
GI50 (OVCAR-3): 1.5 µM
IC50 [1]: 2.26 µM
GI50 (MKN-74): 1.5 µM
GI50 (MKN-1): 1.1 µM
GI50 (HT-29): 0.69 µM
GI50 (NCI-H522): 0.2 µM
GI50 (MKN-28): 1.8 µM
GI50 (NCI-H226): 1.6 µM
GI50 (MKN-45): 2.2 µM
GI50 (A549): 0.72 µM
GI50 (NCI-H460): 1.1 µM
GI50 (MDA-MB-231): 1.2 µM
GI50 (OVCAR-5): 1.2 µM
GI50 (OVCAR-4): 1.6 µM
GI50 (U-251): 0.33 µM
GI50 (ACHN): 9.4 µM
GI50 (MCF7): 1.6 µM
GI50 (NCI-H23): 1.2 µM
GI50 (HCT-15): 17 µM
GI50 (OVCAR-8): 1.5 µM
SMILES: CC(C)C[C@@H]1NC(=O)[C@H]2CSSCC/C=C/[C@H](CC(=O)N[C@H](C(C)C)C(=O)N2)OC(=O)CNC1=O
GI50 (SNB-78): 1.8 µM
GI50 (DMS-273): 1.4 µM
GI50 (LOX IMVI): 0.18 µM
GI50 (SNB-75): 1 µM
GI50 (SF-539): 1.5 µM
GI50 (RXF 631): 3.2 µM
GI50 (KM12): 1.1 µM
GI50 (St-4): 2.1 µM
GI50 (SF-295): 1.5 µM
GI50 [2]: 1.4 µM
GI50 (SF-268): 0.82 µM
GI50 (DMS-114): 0.68 µM
GI50 [3]: 1.5 µM
GI50 [4]: 1.7 µM
Ratio IC50 [5]: 198
